The sample as a whole holds a higher share of hits than the screen did.
ABCB6 inh MLPCN = blocks the human ABCB6 transporter. Q9NP58. K562-ABCB6 porphyrin accumulation, flow cytometry, 1 h; active compounds read low. fluorescence ratio to DMSO, % at 10 µM. 360,000 compounds, 0.19% hits. AID 602162;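 active means fluorescence ratio to DMSO below 75%, the collection mean minus 3 SD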;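 further: signal is porphyrin accumulated inside mitochondria; 100% equals median channel fluorescence of DMSO control wells; lower ratio means ABCB6 inhibition with less porphyrin fluorescence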
Target sequence (Q9NP58 whole entry, looked up): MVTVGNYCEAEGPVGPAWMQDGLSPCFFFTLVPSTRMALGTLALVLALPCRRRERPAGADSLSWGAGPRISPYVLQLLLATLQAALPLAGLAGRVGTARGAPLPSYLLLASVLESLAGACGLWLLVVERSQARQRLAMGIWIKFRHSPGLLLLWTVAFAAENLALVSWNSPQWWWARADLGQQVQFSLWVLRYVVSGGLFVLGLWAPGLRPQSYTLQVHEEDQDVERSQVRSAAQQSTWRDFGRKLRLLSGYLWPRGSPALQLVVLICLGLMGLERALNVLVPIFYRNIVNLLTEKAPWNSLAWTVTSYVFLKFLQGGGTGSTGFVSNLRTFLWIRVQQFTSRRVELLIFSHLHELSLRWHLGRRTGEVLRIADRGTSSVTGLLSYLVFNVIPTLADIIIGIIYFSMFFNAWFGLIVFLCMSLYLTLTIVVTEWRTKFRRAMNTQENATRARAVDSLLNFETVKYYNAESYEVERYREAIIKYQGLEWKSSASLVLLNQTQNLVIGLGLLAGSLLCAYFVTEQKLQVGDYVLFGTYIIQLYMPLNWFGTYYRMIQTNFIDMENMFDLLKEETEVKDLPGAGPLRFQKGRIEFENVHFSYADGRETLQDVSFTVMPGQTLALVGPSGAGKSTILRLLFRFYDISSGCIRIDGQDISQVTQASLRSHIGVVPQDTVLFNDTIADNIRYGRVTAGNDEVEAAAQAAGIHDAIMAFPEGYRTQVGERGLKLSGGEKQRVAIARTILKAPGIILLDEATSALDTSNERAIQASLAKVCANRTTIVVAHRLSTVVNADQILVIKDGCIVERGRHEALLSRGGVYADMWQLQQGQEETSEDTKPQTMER
ABCB1 block = inhibitors of human ABCB1 transporter, ABCG2 counter-screen. P08183. CCRF-Adr cells, JC-1 efflux, flow cytometry. inhibition, % at 6.6 µM. 190,000 compounds, 0.067% hits; in the data active means inhibition above about 40%;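 further: 0% = vehicle and 100% = reference inhibitor; higher value means more JC-1 retained so stronger ABCB1 efflux block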
Diaph act CS = activates diaphorase or chemically reduces, flagging diaphorase assay artifacts | activation factor at 20 µM | Diaphorase/resazurin coupled assay, resorufin fluorescence, 16 min; active compounds read high; 1 = vehicle wells, 0 = NADH-free wells | 190,000 compounds, 0.005% hits;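 active means diaphorase activity raised at least twofold by the compound at 20 µM; inactive means activation factor below 2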
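Material: Clostridium kluyveri diaphorase, purified enzyme; Quantity: enzyme 0.07 U/mL final; Medium: HEPES pH 7.4 buffer with MgCl2 and Tween 20; Dosing: single compound dose of 20 µM, 1% DMSO final; Schedule: 16 min reaction at room temperature; Measured by: red resorufin fluorescence at 544/590 nm excitation/emission.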
ABCG2 inh = human ABCG2 inhibition, ABCB1 as counter-screen; Q9UNQ0; 190,000 compounds, 0.1% hits; inhibition, % at 6.6 µM; IgMXP3 cells, JC-1 efflux, flow cytometry;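 active means inhibition above 80%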;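 further: 0% = DMSO and 100% = nicardipine control wells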
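Test system: IgMXP3 cells (ABCG2) mixed with DDAO far-red-labelled CCRF-Adr cells (ABCB1). Reagent: JC-1 transporter substrate. Compound dosing: single test compound dose, 6.6 µM final. Times: 10 min compound exposure, 25 °C. Detection: flow cytometry of retained JC-1 fluorescence. Read-out basis: efflux inhibition in percent versus controls. Controls: nicardipine and DMSO wells.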
FLuc inhib CS = Photinus pyralis luciferase inhibition counter-screen; AID 1006; 200,000 compounds, 1.5% hits; ATPLite firefly luciferase biochemical luminescence, 10 min; inhibition, % at 10 µM; P08659;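 active means inhibition above about 50% when tested at 10 µM, limit read from the data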
FLuc act counter = affects firefly luciferase, flagging false hits in luciferase stimulation screens; ATPlite luciferase biochemical, luminescence, 10 min; 0 = ATP-free wells, 1 = DMSO control; activation factor at 10 µM; 200,000 tested, under 10 active;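 active means luciferase activation factor, scaled between plate controls, of at least 2 with compound at 10 µM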
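System: Luciferase/luciferin detection reagent, cell-free biochemical luciferase assay | Medium: PBS buffer for ATP | Dosing: Test compounds dosed from 2 mM stocks in 100% DMSO | Timing: 10 min at ambient temperature | Signal: Luminescence measurement of luciferase light output | Evaluation: Luciferase activation, seen as luminescence increase over controls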
ABCB1 single pt = confirmation of human ABCB1 transporter inhibitors, ABCG2 counter-screen; shares compounds with ABCG2 inh; CCRF-Adr cells, JC-1 efflux, flow cytometry; inhibition, % at 6.6 µM; 270 compounds, 7% hits; AID 1451;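 active means inhibition of pump activity above 50%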;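 further: 0% = DMSO and 100% = nicardipine full pump inhibition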
ABCG2 single pt = inhibits human ABCG2 efflux, confirmed at single point. AID 1453. inhibition, % at 6.6 µM. IgMXP3 cells, JC-1 efflux, flow cytometry. shares compounds with ABCG2 inh. 270 compounds, 6% hits;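 active means inhibition above 50%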;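 further: 0% = DMSO wells and 100% = nicardipine pump inhibitor wells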
IgMXP3 fluor = counter-screen for ABCG2 inhibitors: compound fluorescence in IgMXP3 cells | shares compounds with ABCG2 inh | compound autofluorescence 488/530 nm, flow; active compounds read high | fluorescence at 6.6 µM | 270 compounds, 30% hits;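 active means fluorescence in ABCG2-expressing cells above the plate's control-well mean plus 3 SD, cut at about 15 in these data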;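 further: median cell fluorescence with compound minus that of DMSO-treated control cells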
CCRF autofluor = CCRF-Adr autofluorescence flag for ABCB1 confirmation. 270 compounds, 30% hits. CCRF-Adr cells, compound autofluorescence 488/530 nm, flow cytometry; active compounds read high. AID 1483. fluorescence at 6.6 µM. shares compounds with ABCG2 inh;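 active means fluorescence beyond the plate control mean plus 3 SD, with a fluorescence-to-maximum score over 2, cut at about 25 in these data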
* = called active by the depositor; i = inactive; / = no result shown; + = active, no number.

SMILES	ABCB6 inh MLPCN	ABCB1 block	Diaph act CS	ABCG2 inh	FLuc inhib CS	FLuc act counter	ABCB1 single pt	ABCG2 single pt	IgMXP3 fluor	CCRF autofluor
CCC[C@H]1CN(c2ccc(Br)cc2)C(=O)[C@@H]1CC(=O)NC	103	/	/	/	/	/	/	/	/	/
CCN(CC)c1ccc(/C=C2/C(=O)c3ccc(C(=O)O)cc3C2=O)cc1	202	140*	0.7	+	92*	0.1	-46	-162	251*	169*
Cc1csc(=O)n1CCC(=O)OCC(=O)N(C)c1c(N)n(Cc2ccccc2)c(=O)[nH]c1=O	98	/	/	/	/	/	/	/	/	/
Cc1ccc(NC(=O)C2CCN(S(=O)(=O)c3ccc(N4CCCC4=O)cc3)CC2)cc1Cl	97	/	/	/	/	/	/	/	/	/
CCN(CC)c1ccc(/C=c2\sc3nnc(-c4ccccc4Cl)n3c2=O)cc1	i	60*	0.9	78	6	0.9	28	-54	202*	204*
Cc1cc(=O)[nH]c(SCc2ccccc2)n1	107	/	/	/	/	/	/	/	/	/
COc1ccc(Cl)cc1NC(=O)CSc1nc2[nH]ncc2c(=O)[nH]1	96	/	/	/	/	/	/	/	/	/
Cc1cc(-c2sccc2Br)nc(-n2cccc2)n1	105	1	0.7	92*	-5	1.1	1	33	-1.9	-4.7
O=C(NNC(=O)c1ccc(-c2ccccc2)cc1)Nc1ccc(F)cc1F	94	/	/	/	/	/	/	/	/	/
C=CCOc1ccccc1CNc1cccc(F)c1	103	-1	0.8	-2	-7	1.1	/	/	/	/
CCc1ccc(NC(=O)CSc2nc3ccccc3c(=O)n2CCCC(=O)N2CCCC2)cc1	99	71*	1	70	-10	1.1	24	44	-3.4	-5.6
COC(=O)[C@]1(C)CCC[C@@]2(C)C3CC[C@@]4(C)C[C@]3(CCC21)CC4=NO (some centres undefined)	102	/	/	/	/	/	/	/	/	/
O=C(Nc1ccc2c(c1)OCCO2)c1cnc2ccccn2c1=O	103	/	/	/	/	/	/	/	/	/
O=C(c1cc(C2CC2)nc2ccccc12)N1N=C(C(F)F)CC1(O)C(F)F (centres undefined)	81	1	0.9	1	-2	1	/	/	/	/
Cc1ccc(-c2nc(-c3ccccn3)no2)cc1[N+](=O)[O-]	103	/	/	/	/	/	/	/	/	/
COc1ccc(CNc2nc(-c3cccnc3)nn2C(=O)c2cccs2)cc1	97	6	0.8	88*	-6	1.1	11	35	-0.74	0.01
c1ccc(-c2cc(-c3nc(-c4ccccn4)no3)c3ccccc3n2)cc1	98	/	/	/	/	/	/	/	/	/
CC1CCC(NC(=O)CN2C(=O)NC3(CCCCC3C)C2=O)CC1 (centres undefined)	99	/	/	/	/	/	/	/	/	/
CCc1ccc2oc(-c3ccc(OC)cc3)cc(=Nc3c(C)n(C)n(-c4ccccc4)c3=O)c2c1	90	44*	0.9	97*	32	0.7	28	41	0.21	1.6
CCOc1cccc(-c2nc3c(s2)CCc2onc(-c4cccc([N+](=O)[O-])c4)c2-3)c1	102	/	/	/	/	/	/	/	/	/
Cc1c(C(=O)Nc2cccc(Cl)c2)c2ccccn2c1CCc1ccncc1	97	66*	1	99*	0	1	56*	42	-1.5	-3.7
CCOC(=O)c1c(-c2ccccc2)csc1NC(=O)/C(C#N)=C/c1ccc(O)c(OC)c1	375	66*	0.7	123*	-5	1	-30	-39	284*	264*
CC(C)C(=O)Nc1cccc(NC(=O)c2cc3ccccc3o2)c1	100	1	0.9	4	30	0.7	/	/	/	/
O=C(CN1C(=O)NC2(CCCCC2)C1=O)Oc1ccc2ccc(=O)oc2c1	98	/	/	/	/	/	/	/	/	/
CC(=O)c1c(C)[nH]c(C(=O)OCC(=O)Nc2cc(Cl)ccc2[N+](=O)[O-])c1C	89	6	0.9	9	0	1	9	34	4.5	12
SMILES	ABCB6 inh MLPCN	ABCB1 block	Diaph act CS	ABCG2 inh	FLuc inhib CS	FLuc act counter	ABCB1 single pt	ABCG2 single pt	IgMXP3 fluor	CCRF autofluor
Cc1ccc(-c2csc3nc(SCC(=O)N(C)C)n(Cc4ccccc4)c(=O)c23)cc1	92	28	0.8	121*	-6	1.1	18	20	-0.44	-0.99
Cc1cc(C(=O)CSc2nnc(-c3ccccc3)n2-c2ccccc2)c(C)n1-c1ncn[nH]1	90	0	0.9	0	-5	1	/	/	/	/
Cc1ccc(/C=C2\CCC3=C2OC(N)=C(C#N)C3c2ccc(C)cc2)cc1 (centres undefined)	755	56*	0.9	85*	-10	1.1	-1	10	65*	87*
O=C(N/N=C\c1ccccn1)c1cccc(C(=O)N/N=C\c2ccccn2)n1	98	/	/	/	/	/	/	/	/	/
CC1(C(=O)NCCc2ccccc2)Cc2c(-c3cccc(C(F)(F)F)c3)ccnc2O1 (centres undefined)	97	/	/	/	/	/	/	/	/	/
Brc1ccc(-c2ccc(/C=N/Nc3nncc(-c4ccccc4)n3)o2)cc1	103	0	0.9	-1	-3	1	/	/	/	/
Cc1ccc2nc(NC(=O)c3ccc(N4C(=O)CCC4=O)cc3)sc2c1	100	0	1	0	10	0.9	/	/	/	/
COc1ccc(CCNC(=O)COC(=O)/C=C/c2ccc(OC)c(OC)c2)cc1	102	0	0.9	89*	-4	1	1	56*	-2.1	-3.8
O=C(Nc1nc2ccc([N+](=O)[O-])cc2s1)c1c(F)cccc1F	96	1	0.9	80	3	1	0	30	-3.4	-5.7
COc1ccc(C(=O)N2CCN(c3ccc([N+](=O)[O-])c(NCCc4ccc(OC)c(OC)c4)c3)CC2)cc1	88	24	0.8	15	-4	1	/	/	/	/
O=C(CCC(=O)c1ccccc1)Nc1ccccc1OC(F)F	97	/	/	/	/	/	/	/	/	/
COc1ccc(-c2cc(C#N)nc(Oc3ccc(Cl)cc3)n2)cc1	100	0	1.1	84*	-7	1.1	11	10	35*	26*
O=C1NC(CCc2ccccc2)C(=O)N1Cc1cccc2ccccc12 (centres undefined)	92	90*	1	159*	-5	1.1	0	-1	-0.29	-2.7
